In article PMC3472112 (Structure (London, England : 1993), 2012):
Like-named read-outs stand apart in the source and are kept apart here. Blank lines part the entries; values can stand above or below the molecule they belong to.

Experiments:
Tm0922 = biological target: T1, Tm0922 (Thermotoga maritima, UniProt Q9X024); assay: isothermal titration calorimetry; type: binding
T1 sequence (Q9X024 1-490): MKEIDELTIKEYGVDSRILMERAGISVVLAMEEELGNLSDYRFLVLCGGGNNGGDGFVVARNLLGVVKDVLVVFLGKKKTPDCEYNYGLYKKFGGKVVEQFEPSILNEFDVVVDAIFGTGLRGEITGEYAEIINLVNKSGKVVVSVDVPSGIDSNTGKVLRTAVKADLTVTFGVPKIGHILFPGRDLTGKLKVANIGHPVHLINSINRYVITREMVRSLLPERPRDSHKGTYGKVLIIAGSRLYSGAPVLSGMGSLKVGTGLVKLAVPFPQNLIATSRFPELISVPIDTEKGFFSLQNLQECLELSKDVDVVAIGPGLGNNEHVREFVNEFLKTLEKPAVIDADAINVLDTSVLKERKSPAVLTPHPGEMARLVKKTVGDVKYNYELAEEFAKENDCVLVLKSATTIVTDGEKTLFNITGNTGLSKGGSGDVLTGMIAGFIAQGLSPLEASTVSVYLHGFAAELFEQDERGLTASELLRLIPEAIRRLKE
How it was run: (§1)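 Isothermal titrations were run at 25°C, with Tm0922 also tested at 55°C, in 100 mM HEPES pH 7.5 with 100 mM NaCl. Purified protein was in the cell at 70-130 μM. Metabolite ligands from the NAD-related and thymine-related sets were titrated to final concentrations 1.2 to 5 times the protein concentration. Binding parameters were taken from curves fitted to the titration profiles.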

AI-BP = biological target: T2, AI-BP (Mus musculus, UniProt Q8K4Z3); assay: isothermal titration calorimetry; type: binding; settings: 100 mM HEPES pH 7.5, 100 mM NaCl, 25°C
T2 sequence (Q8K4Z3 25-282): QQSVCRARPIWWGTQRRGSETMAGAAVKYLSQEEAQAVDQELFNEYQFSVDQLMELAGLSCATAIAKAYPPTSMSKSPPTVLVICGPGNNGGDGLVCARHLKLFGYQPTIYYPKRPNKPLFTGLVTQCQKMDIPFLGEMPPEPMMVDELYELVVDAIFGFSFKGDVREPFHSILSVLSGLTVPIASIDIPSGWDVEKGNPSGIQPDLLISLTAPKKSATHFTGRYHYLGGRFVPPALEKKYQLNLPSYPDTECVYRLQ
How it was run: as §1

YxkO [1] = biological target: T3, YxkO (Bacillus subtilis, UniProt P94368); assay: isothermal titration calorimetry; type: binding
T3 sequence (P94368 1-276): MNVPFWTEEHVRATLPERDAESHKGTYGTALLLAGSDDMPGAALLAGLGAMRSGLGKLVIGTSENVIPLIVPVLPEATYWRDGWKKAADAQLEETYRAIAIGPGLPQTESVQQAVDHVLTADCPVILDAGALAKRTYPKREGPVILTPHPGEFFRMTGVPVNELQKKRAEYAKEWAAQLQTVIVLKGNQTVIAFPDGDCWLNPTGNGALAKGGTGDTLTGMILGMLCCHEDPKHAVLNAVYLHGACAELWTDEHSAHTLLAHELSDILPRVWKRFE
How it was run: as §1

YxkO [2] = biological target: T3, YxkO; assay: crystal structure; settings: ATP-binding site, Mg2+
YxkO [3] = biological target: T3, YxkO; assay: crystal structure; type: binding; settings: kinase substrate site, AMP/Mg2+ in ATP site; dehydratase substrate
purified protein [4] = substrate: NC(=O)C1=CN([C@@H]2O[C@H](COP(=O)(O)OP(=O)(O)OC[C@H]3O[C@@H](n4cnc5c(N)ncnc54)[C@H](O)[C@@H]3O)[C@@H](O)[C@H]2O)C(O)CC1; assay: purified protein; type: biochemical, Bacillus subtilis; settings: co-substrate ADP, 25°C
purified protein [5] = substrate: Nc1ncnc2c1ncn2[C@@H]1O[C@H](COP(=O)(O)OP(=O)(O)O)[C@@H](O)[C@H]1O; assay: purified protein; type: biochemical, Bacillus subtilis; settings: co-substrate NADHX, 25°C, varied: cofactor

Molecule: Nc1ncnc2c1ncn2[C@@H]1O[C@H](COP(=O)(O)OP(=O)(O)OC[C@H]2O[C@@H]([n+]3cccc(C(=O)O)c3)[C@H](O)[C@@H]2O)[C@@H](O)[C@H]1OP(=O)(O)O [NAADP]
Kd (Tm0922): 105 ± 11.1 µM

Molecule: Nc1ncnc2c1ncn2[C@@H]1O[C@H](COP(=O)(O)OP(=O)([O-])OC[C@H]2O[C@@H]([n+]3cccc(C(=O)O)c3)[C@H](O)[C@@H]2O)[C@@H](O)[C@H]1O [NAAD]
crystal structure (cocktail soak) (YxkO [2]): nicotinic acid adenine dinucleotide (NAAD) is bound in the same position

Molecule: NC(=O)C1=CN([C@@H]2O[C@H](COP(=O)(O)OP(=O)(O)OC[C@H]3O[C@@H](n4cnc5c(N)ncnc54)[C@H](OP(=O)(O)O)[C@@H]3O)[C@@H](O)[C@H]2O)C(O)CC1 (stereo partly shown) [NADPHX]
crystal structure (ATP/Mg2+ co-crystal soaked with NADPH) (YxkO [3]): Coordination of NADPHX in the active site of YxkO

Molecule: NC(=O)c1ccc[n+]([C@@H]2O[C@H](COP(=O)(O)OP(=O)(O)OC[C@H]3O[C@@H](n4cnc5c(N)ncnc54)[C@H](OP(=O)(O)O)[C@@H]3O)[C@@H](O)[C@H]2O)c1 [NADP]
Kd (Tm0922): 6 ± 0.9 µM

Molecule: NC(=O)c1ccc[n+]([C@@H]2O[C@H](COP(=O)(O)OP(=O)(O)OC[C@H]3O[C@@H](n4cnc5c(N)ncnc54)[C@H](O)[C@@H]3O)[C@@H](O)[C@H]2O)c1 [NAD]
crystal structure (cocktail soak) (YxkO [2]): YxkO and Tm0922 crystals soaked with cocktail G contained NAD in the predicted ATP-binding site

B1: YxkO (Bacillus subtilis subsp. subtilis str. 168) (protein)
chain: T3 sequence (P94368 1-276)
kcat (purified protein [4]): 0.35 ± 0.01 s⁻¹ | Km (purified protein [5]): 6.43 ± 0.49 µM | kcat (purified protein [5]): 0.35 ± 0.01 s⁻¹

The next lines start with the values.

Kd (Tm0922; 100 mM HEPES pH 7.5, 100 mM NaCl, 25°C (55°C also tested), likely YjeF_N site): 5.1 ± 0.4 µM | Kd (AI-BP): 451 ± 30.8 µM
Molecule: Nc1ncnc2c1ncn2[C@@H]1O[C@H](COP(=O)(O)OP(=O)(O)OC[C@H]2OC(O)[C@H](O)[C@@H]2O)[C@@H](O)[C@H]1O (stereo partly shown) [ADPR]

Kd (YxkO [1]): 595 ± 134 µM
Molecule: Nc1ncnc2c1ncn2[C@@H]1O[C@H](COP(=O)(O)OP(=O)(O)OP(=O)(O)O)[C@@H](O)[C@H]1O [ATP]

Kd (YxkO [1]): 9.6 ± 0.7 µM
Molecule: NC(=O)C1=CN([C@@H]2O[C@H](COP(=O)(O)OP(=O)(O)OC[C@H]3O[C@@H](n4cnc5c(N)ncnc54)[C@H](O)[C@@H]3O)[C@@H](O)[C@H]2O)C=CC1 [NADH]

Kd (Tm0922): 5.3 ± 1.2 µM
Molecule: NC(=O)C1=CN([C@@H]2O[C@H](COP(=O)(O)OP(=O)(O)OC[C@H]3O[C@@H](n4cnc5c(N)ncnc54)[C@H](OP(=O)(O)O)[C@@H]3O)[C@@H](O)[C@H]2O)C=CC1 [NADPH]
